Experimental data from publication PMC8650835 (International Journal of Nanomedicine, 2021).
Values after ≈ are worked out from the molar mass of the structure shown.

Columns and labels:
[1] = Aqueous solubility in PBS; type: physicochemical; conditions: pH = 7.4
[2] = in PBS; cited from earlier work
[3] = free CPT; cited from earlier work
[4] = In vivo safety: body weight, H&E histology, blood biochemistry; set-up: species or system BALB/c nude mice; conditions: 10 mg·kg^−1 i.v.
Summary of the method: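 MCF-7 xenografts in BALB/c nude mice: 1×10^6 cells s.c. (alar region), randomised at 100–200 mm3 (n = 6/group). Untreated normal group also included. Body weight recorded every 2 days for 16 days. Day 16: serum ALT, AST, BUN, CRE measured; organs formalin-fixed, paraffin-embedded and H&E-stained.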

Which aqueous solubility [1] does the source give for `CC[C@@]1(O)C(=O)OCc2c1cc1n(c2=O)Cc2cc3ccccc3nc2-1` [CPT, camptothecin] here?
Its aqueous solubility is 3 µg/mL (≈ 8.61 µM).

And the “CPT lactone form remained at equilibrium” value [2]?
The value was 17%.

What about the “half-life of lactone ring hydrolysis” value [2] of the same compound?
Its value is 24 min.

What about the “blood circulation half-life (t1/2)” value [3] of the same compound?
Its value is 9.9 ± 8.04 min.

For `CCc1c2c(nc3ccc(OC(=O)N4CCC(N5CCCCC5)CC4)cc13)-c1cc3c(c(=O)n1C2)COC(=O)[C@]3(O)CC` [IR, irinotecan], which “body weights compared to PBS” value ([4]; MCF-7 tumor-bearing nude mice, p < 0.05) is on record?
Its value is “reduced observably”.

What about the “creatinine (CRE) level compared with the normal group” value ([4]; day 16, p < 0.001, n = 6) of the same compound?
Its value is “increased obviously”.

What about the “blood urea nitrogen (BUN) level compared with the normal group” value ([4]; day 16, p < 0.05, n = 6) of the same compound?
Its value is “increased obviously”.

What about the “H&E staining of kidney” value ([4]; characteristic of acute kidney injury) of the same compound?
Its value is “obvious interstitial inflammatory cell infiltration”.
